Experimental data from ChEMBL document CHEMBL1125259, “Lipophilic glycosyl phosphotriester derivatives of AZT: synthesis, NMR transmembrane transport study, and antiviral activity” (1991).

Legend:
Format in all cases: functional
CCRF-CEM [1] = assay: Concentration that reduced by 50% the HIV induced CPE (cytopathic effect) on day 11.; conditions: Homo sapiens, 264 h, read-out: ED50 (the source's name)
Method in brief: (§1)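 CEM-C113 cells (1×10^5 cells/mL) were infected with HIV-1 LAV-Bru or mock-infected, with compound dilutions in triplicate, for at least 7 days. Medium with or without drug was renewed every 3–4 days for longer runs. MTT absorbance was read at 540 nm. CD50 = 50% reduction of mock-infected absorbance; ED50 = dose giving 50% protection from CPE. Values are averages of at least two experiments.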

CCRF-CEM [2] = assay: Concentration that reduced by 50% the HIV induced CPE (cytopathic effect) on day 19.; conditions: Homo sapiens, 456 h, read-out: ED50 (the source's name); method in brief: as §1
CCRF-CEM [3] = assay: Concentration that reduced by 50% the HIV induced CPE (cytopathic effect) on day 7.; conditions: Homo sapiens, 168 h, read-out: ED50 (the source's name); method in brief: as §1
CCRF-CEM [4] = assay: Concentration required to reduce the viability of uninfected cells (CEM-CL13) by 50% on day 11.; conditions: Homo sapiens, 264 h, read-out: CD50 (the source's name); method in brief: as §1
CCRF-CEM [5] = assay: Concentration required to reduce the viability of uninfected cells (CEM-CL13) by 50% on day 19.; conditions: Homo sapiens, 456 h, read-out: CD50 (the source's name); method in brief: as §1
CCRF-CEM [6] = assay: Concentration required to reduce the viability of uninfected cells (CEM-CL13) by 50% on day 7.; conditions: Homo sapiens, 168 h, read-out: CD50 (the source's name); method in brief: as §1
[7] = target: Human immunodeficiency virus type 1 reverse transcriptase (Human immunodeficiency virus 1) (UniProt Q72547); assay: Compound ability to inhibit the production of HIV reverse transcriptase (RT) in culture supernatant of monocytic U937 on at 14 days at a concentration 1 uM
Method in brief: (§2)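 HIV-1-infected monocytic U937 cultures were kept up to 14 days with compound. Supernatant RT activity was measured as for CEM-C113, as [³H] cpm/50 µL. % inhibition = 100 − 100 × (cpm of treated samples / cpm of control virus).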

[8] = target: Human immunodeficiency virus type 1 reverse transcriptase (Human immunodeficiency virus 1) (UniProt Q72547); assay: Compound ability to inhibit the production of HIV reverse transcriptase (RT) in culture supernatant of monocytic U937 on at 7 days at a concentration 1 uM; method in brief: as §2
[9] = target: Human immunodeficiency virus type 1 reverse transcriptase (Human immunodeficiency virus 1) (UniProt Q72547); assay: Compound ability to inhibit the production of HIV reverse transcriptase (RT) in preinfected PBL (peripheral blood lymphocytes) at 10 days at a concentration 1 uM
Method in brief: (§3)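 PBL were infected with HIV-1 for 1 h at 37 °C, washed twice, and resuspended in complete medium with 10% interleukin-2 and anti-human α-interferon (1000 units/mL). Cells were plated at 1×10^6 cells/well with or without compound. At each time point, 50 µL supernatant was taken for RT assay ([³H]dTTP incorporation, cpm).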

[10] = target: Human immunodeficiency virus type 1 reverse transcriptase (Human immunodeficiency virus 1) (UniProt Q72547); assay: Compound ability to inhibit the production of HIV reverse transcriptase (RT) in preinfected PBL (peripheral blood lymphocytes) at 14 days at a concentration 5 uM; method in brief: as §3
[11] = target: Human immunodeficiency virus type 1 reverse transcriptase (Human immunodeficiency virus 1) (UniProt Q72547); assay: Compound ability to inhibit the production of HIV reverse transcriptase (RT) in preinfected PBL (peripheral blood lymphocytes) at 21 days at a concentration 5 uM; method in brief: as §3
[12] = target: Human immunodeficiency virus type 1 reverse transcriptase (Human immunodeficiency virus 1) (UniProt Q72547); assay: Compound ability to inhibit the production of HIV reverse transcriptase (RT) in preinfected PBL (peripheral blood lymphocytes) at 7 days at a concentration 5 uM; method in brief: as §3
[13] = target: Human immunodeficiency virus type 1 reverse transcriptase (Human immunodeficiency virus 1) (UniProt Q72547); assay: Compounds were evaluated for anti-RT activity at 0 days of culture
Method in brief: (§4)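 HIV-1 (12 500 CCID50) was preincubated with compound at 25 µM final for 60 min at 37 °C, pelleted by ultracentrifugation and resuspended. RT was measured at once with poly(rA)-oligo(dT) and ³H-dTTP (1 h, 37 °C, cpm). Treated virus was then put on CEM-C113 cells for 60 min and replaced with compound-free medium. Supernatant RT was read at days 7 and 9.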

[14] = target: Human immunodeficiency virus type 1 reverse transcriptase (Human immunodeficiency virus 1) (UniProt Q72547); assay: Compound ability to inhibit the production of HIV reverse transcriptase (RT) in culture supernatant of monocytic U937 on at 11 days at a concentration 1 uM; method in brief: as §2
[15] = target: Human immunodeficiency virus type 1 reverse transcriptase (Human immunodeficiency virus 1) (UniProt Q72547); assay: Compound ability to inhibit the production of HIV reverse transcriptase (RT) in culture supernatant of CEM-CL13 on at 15 days at a concentration 0.2 uM
Method in brief: (§5)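 CEM-C113 cells in RPMI 1640 with 5% heat-inactivated FCS and polybrene (2 µg/mL) were plated at 1×10^5 cells/mL with compound in PBS, in triplicate, and infected with HIV-1 LAV-Bru. From day 7, every 3–4 days, fresh medium with or without drug was added and 50 µL supernatant was taken for RT microassay. The RT microassay used poly(rA)-oligo(dT) and (methyl-³H)dTTP for 1 h at 37 °C, with TCA precipitation, read as cpm/50 µL.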

[16] = target: Human immunodeficiency virus type 1 reverse transcriptase (Human immunodeficiency virus 1) (UniProt Q72547); assay: Compound ability to inhibit the production of HIV reverse transcriptase (RT) in culture supernatant of CEM-CL13 on at 22 days at a concentration 0.2 uM; method in brief: as §5
[17] = target: Human immunodeficiency virus type 1 reverse transcriptase (Human immunodeficiency virus 1) (UniProt Q72547); assay: Compound ability to inhibit the production of HIV reverse transcriptase (RT) in culture supernatant of CEM-CL13 on at 26 days at a concentration 0.2 uM; method in brief: as §5
[18] = target: Human immunodeficiency virus type 1 reverse transcriptase (Human immunodeficiency virus 1) (UniProt Q72547); assay: Compound ability to inhibit the production of HIV reverse transcriptase (RT) in culture supernatant of CEM-CL13 on at 7 days at a concentration 0.2 uM; method in brief: as §5
[19] = target: Human immunodeficiency virus type 1 reverse transcriptase (Human immunodeficiency virus 1) (UniProt Q72547); assay: Compounds were evaluated for anti-RT activity at 9 days of culture; method in brief: as §4
[20] = target: Human immunodeficiency virus type 1 reverse transcriptase (Human immunodeficiency virus 1) (UniProt Q72547); assay: Compounds were evaluated for anti-RT activity by MTT dose and % cell / viability was reported at 13 days of culture
[21] = target: Human immunodeficiency virus type 1 reverse transcriptase (Human immunodeficiency virus 1) (UniProt Q72547); assay: Compounds were evaluated for anti-RT activity by MTT dose and % cell / viability was reported at 7 days of culture
Method in brief: (§6)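 HIV-1 was preincubated with compound at 25 µM for 60 min at 37 °C, pelleted, and added to CEM-C113 cells (1×10^5 cells/mL) for 60 min at 37 °C. Medium was then replaced without compound. At days 7 and 9, viability was read by MTT assay on 100 µL of cell suspension.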

[22] = target: Human immunodeficiency virus type 1 reverse transcriptase (Human immunodeficiency virus 1) (UniProt Q72547); assay: Compounds were evaluated for anti-RT activity by MTT dose and % cell / viability was reported at 9 days of culture; method in brief: as §6
[23] = target: Human immunodeficiency virus type 1 reverse transcriptase (Human immunodeficiency virus 1) (UniProt Q72547); assay: Percent inhibition measured as the production of HIV reverse transcriptase (RT) in culture supernatant of monocytic U937 on at 11 days at a concentration 1 uM
Method in brief: (§7)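 U937 cells in RPMI 1640 with 5% heat-inactivated FCS, penicillin, streptomycin and polybrene (2 μg/mL), 37 °C, 5% CO2. Infected with HIV-1 LAV-Bru; compounds diluted in PBS. 50 μL supernatant aliquots were assayed for RT: 1 h, 37 °C, pH 7.8, Mg2+, poly(rA)-oligo(dT), [3H]dTTP, TCA-pyrophosphate stop, filter counting. % inhibition = 100 − 100 × (treated cpm / virus-control cpm).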

[24] = target: Human immunodeficiency virus type 1 reverse transcriptase (Human immunodeficiency virus 1) (UniProt Q72547); assay: Percent inhibition measured as the production of HIV reverse transcriptase (RT) in culture supernatant of monocytic U937 on at 7 days at a concentration 1 uM; method in brief: as §7
[25] = target: Human immunodeficiency virus type 1 reverse transcriptase (Human immunodeficiency virus 1) (UniProt Q72547); assay: Compounds were evaluated for anti-RT activity by MTT dose and %protection was reported at 13 days of culture
[26] = target: Human immunodeficiency virus type 1 reverse transcriptase (Human immunodeficiency virus 1) (UniProt Q72547); assay: Compounds were evaluated for anti-RT activity by MTT dose and %protection was reported at 9 days of culture; method in brief: as §6

Structure (SMILES)	EC50 (CCRF-CEM [1]) [µM]	EC50 (CCRF-CEM [2]) [µM]	EC50 (CCRF-CEM [3]) [µM]	CC50 (CCRF-CEM [4]) [µM]	CC50 (CCRF-CEM [5]) [µM]	CC50 (CCRF-CEM [6]) [µM]	Activity (c.p.m. 50ul-1) [7]	Activity (c.p.m. 50ul-1) [8]	Activity (c.p.m. 50ul-1) [9]	Activity (c.p.m. 50ul-1) [10]	Activity (c.p.m. 50ul-1) [11]	Activity (c.p.m. 50ul-1) [12]	Activity (c.p.m. 50ul-1) [13]	Activity (c.p.m. 50ul-1) [14]	Activity (c.p.m. 50ul-1) [15]	Activity (c.p.m. 50ul-1) [16]	Activity (c.p.m. 50ul-1) [17]	Activity (c.p.m. 50ul-1) [18]	Activity (c.p.m. 50ul-1) [19]	Cell viability [20] [%]	further results
Cc1cn([C@H]2C[C@H](N=[N+]=[N-])[C@@H](COP(=O)(O)OCCO[C@H]3O[C@H](CO)[C@@H](O)[C@H](O)[C@@H]3O)O2)c(=O)[nH]c1=O	0.15	0.14	0.16	28	30	25	25000	306000	4400	471	3380	855	30000	174000	2600	27000	70000	4400	39000	20	Cell viability [21]: 39%; Cell viability [22]: 28%; inhibition [23]: 0%; inhibition [24]: 0%; Protection [25]: 7%; Protection [26]: 12%
Cc1cn([C@H]2C[C@H](N=[N+]=[N-])[C@@H](CO)O2)c(=O)[nH]c1=O [ZIDOVUDINE]	0.12	0.18	0.12	23	26	26	37000	36000	757	302	542	965	19000	134000	1100	6400	28000	1500	7500	34	Cell viability [21]: 100%; Cell viability [22]: 79%; inhibition [23]: 7%; inhibition [24]: 85%; Protection [25]: 26%; Protection [26]: 76%
Cc1cn([C@H]2C[C@H](N=[N+]=[N-])[C@@H](COP(=O)(O)OC[C@H]3OC(O)[C@H](O)[C@@H](O)[C@@H]3O)O2)c(=O)[nH]c1=O (stereo partly drawn)	0.16	0.7	0.2	35	38	30	17000	158000	771	732	373	890	32000	145000	750	2200	65000	1600	28000	17	Cell viability [21]: 50%; Cell viability [22]: 34%; inhibition [23]: 0%; inhibition [24]: 36%; Protection [25]: 0%; Protection [26]: 13%
